Converted amounts (≈) assume the structure as drawn.
Tests used:
[1] = tested on: Mycobacterium tuberculosis; test: Antimycobacterial activity against Mycobacterium tuberculosis H37Ra ATCC 25177 after 7 days by Alamar Blue assay; type: functional; conditions: H37Ra ATCC 25177, 168 h
Outline: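 Log-phase culture washed and resuspended in supplemented Middlebrook 7H9GC broth, adjusted to McFarland No. 1, then diluted 1:20. Equal volumes of culture and DMSO-prepared compound dilutions were tested in duplicate for 7 days. 10% AlamarBlue was added, with 570/600 nm readings for background and after 24 h reincubation. Blue meant no growth, pink meant growth. MIC was the lowest concentration without visible growth.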

[2] = tested on: Mycobacterium avium complex sp.; test: Antimycobacterial activity against Mycobacterium avium complex CIT19/06 clinical isolate after 5 days by Alamar Blue assay; type: functional; conditions: CIT19/06, 120 h
[3] = tested on: Mycobacterium avium; test: Antimycobacterial activity against Mycobacterium avium subsp. paratuberculosis CIT03 clinical isolate after 11 days by Alamar Blue assay; type: functional; conditions: CIT03, 264 h
[4] = tested on: L6; test: Cytotoxicity against rat L6 cells after 70 hrs by Alamar Blue-based assay; type: cell-based; conditions: L6, 70 h
Outline: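 Rat skeletal myoblast L-6 cells, 4000 per well, in RPMI 1640 with 10% FBS and L-glutamine. Eleven 3-fold serial dilutions spanning 100 to 0.002 were tested for 70 h. Alamar Blue was then added for 2 h and fluorescence read at ex 536 / em 588 nm. IC50 came from linear regression of sigmoid curves, averaged over two replicate experiments, with podophyllotoxin as control.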

Row | Compound | MIC [1] [µg/mL] | MIC [2] [µg/mL] | MIC [3] [µg/mL] | IC50 [4] [µg/mL]
1 | COc1cc(NC(C)CCCNC(=O)NCCCC(C)Nc2cc(OC)cc3cccnc23)c2ncccc2c1 (stereo not drawn) | 128 (≈ 235 µM) | 256 (≈ 470 µM) | 128 (≈ 235 µM) | > 100
2 | COc1cc(NC(C)CCCNC(=O)/C=C/c2ccccc2)c2ncccc2c1 (stereo not drawn) | 16 (≈ 41.1 µM) | 32 (≈ 82.2 µM) | 16 (≈ 41.1 µM) | 
3 | COc1cc(NC(C)CCCNC(=O)/C=C/c2ccc(Cl)cc2)c2ncccc2c1 (stereo not drawn) | 64 (≈ 151 µM) | 128 (≈ 302 µM) | 64 (≈ 151 µM) | 
4 | COc1ccc(/C(=N/NC(=O)NNC(=O)NCCCC(C)Nc2cc(OC)cc3cccnc23)c2ccccc2)cc1 (stereo not drawn) | 2 (≈ 3.51 µM) | 16 (≈ 28.1 µM) | 4 (≈ 7.02 µM) | 
5 | COc1cc(NC(C)CCCNC(=O)NNC(=O)N(C)C(c2ccccc2)c2ccccc2)c2ncccc2c1 (stereo not drawn) | 64 (≈ 118 µM) | 64 (≈ 118 µM) | 64 (≈ 118 µM) | 
6 | COc1cc(NC(C)CCCNC(=O)NNC(=O)NCCCC(C)Nc2cc(OC)cc3cccnc23)c2ncccc2c1 (stereo not drawn) | 2 (≈ 3.32 µM) | 16 (≈ 26.5 µM) | 4 (≈ 6.64 µM) | 
7 | COc1cc(NC(C)CCCNC(=O)NNC(=O)Nc2ccc(Cl)c(C(F)(F)F)c2)c2ncccc2c1 (stereo not drawn) | 2 (≈ 3.71 µM) | 2 (≈ 3.71 µM) | 2 (≈ 3.71 µM) | 30 (≈ 55.7 µM)
8 | COc1cc(NC(C)CCCNC(=O)NNC(=O)NCCCO)c2ncccc2c1 (stereo not drawn) | 256 (≈ 612 µM) | 256 (≈ 612 µM) | 256 (≈ 612 µM) | 
9 | COc1cc(NC(C)CCCNC(=O)NNC(=O)NCCCCCO)c2ncccc2c1 (stereo not drawn) | 256 (≈ 573 µM) | 256 (≈ 573 µM) | 256 (≈ 573 µM) | 
10 | COc1cc(NC(C)CCCNC(=O)NNC(=O)N(CCO)CCO)c2ncccc2c1 (stereo not drawn) | 256 (≈ 571 µM) | 256 (≈ 571 µM) | 256 (≈ 571 µM) | 
11 | COc1cc(NC(C)CCCNC(=O)N(C)C(c2ccccc2)c2ccccc2)c2ncccc2c1 (stereo not drawn) | 128 (≈ 265 µM) | 128 (≈ 265 µM) | 128 (≈ 265 µM) | 80.5 (≈ 167 µM)
12 | COc1cc(NC(C)CCCNC(=O)NC(c2ccccc2)c2ccc(Cl)cc2)c2ncccc2c1 (stereo not drawn) | 128 (≈ 254 µM) | 128 (≈ 254 µM) | 128 (≈ 254 µM) | 
13 | COc1ccc(/C(=N/NC(=O)NCCCC(C)Nc2cc(OC)cc3cccnc23)c2ccccc2)cc1 (stereo not drawn) | 128 (≈ 250 µM) | 256 (≈ 500 µM) | 128 (≈ 250 µM) | > 100
14 | COc1ccc(C(=NNC(=O)NCCCC(C)Nc2cc(OC)cc3cccnc23)c2ccc(OC)cc2)cc1 (stereo not drawn) | 128 (≈ 236 µM) | 256 (≈ 473 µM) | 128 (≈ 236 µM) | > 100
15 | COc1cc(NC(C)CCCNC(=O)Nc2ccc(Cl)c(C(F)(F)F)c2)c2ncccc2c1 (stereo not drawn) | 16 (≈ 33.3 µM) | 16 (≈ 33.3 µM) | 16 (≈ 33.3 µM) | 
16 | COc1cc(NC(C)CCCNC(=O)NN)c2ncccc2c1 (stereo not drawn) | 32 (≈ 101 µM) | 32 (≈ 101 µM) | 32 (≈ 101 µM) | 
17 | COc1cc(NC(C)CCCNC(=O)Nc2cccc(C(F)(F)F)c2)c2ncccc2c1 (stereo not drawn) | 2 (≈ 4.48 µM) | 2 (≈ 4.48 µM) | 2 (≈ 4.48 µM) | 150 (≈ 336 µM)
18 | COc1cc(NC(C)CCCNC(=O)Nc2ccc(O)cc2)c2ncccc2c1 (stereo not drawn) | 128 (≈ 324 µM) | 256 (≈ 649 µM) | 128 (≈ 324 µM) | 14.8 (≈ 37.5 µM)
19 | COc1cc(NC(C)CCCNC(=O)NNC(=O)Nc2cccc(O)c2)c2ncccc2c1 (stereo not drawn) | 128 (≈ 283 µM) | 256 (≈ 566 µM) | 128 (≈ 283 µM) | 
20 | COc1cc(NC(C)CCCNC(=O)NNC(=O)Nc2cccc(Cl)c2)c2ncccc2c1 (stereo not drawn) | 128 (≈ 272 µM) | 256 (≈ 544 µM) | 128 (≈ 272 µM) | 
21 | COc1cc(NC(C)CCCNC(=O)Nc2cccc(Cl)c2)c2ncccc2c1 (stereo not drawn) | 16 (≈ 38.7 µM) | 16 (≈ 38.7 µM) | 16 (≈ 38.7 µM) | 10 (≈ 24.2 µM)
22 | COc1cc(NC(C)CCCNC(=O)NNC(=O)Nc2cccc(F)c2)c2ncccc2c1 (stereo not drawn) | 128 (≈ 282 µM) | 256 (≈ 563 µM) | 128 (≈ 282 µM) | 
23 | COc1cc(NC(C)CCCNC(=O)Nc2cccc(O)c2)c2ncccc2c1 (stereo not drawn) | 8 (≈ 20.3 µM) | 16 (≈ 40.6 µM) | 16 (≈ 40.6 µM) | 38 (≈ 96.3 µM)

Row | Compound | MIC [1] [µg/mL] | MIC [2] [µg/mL] | MIC [3] [µg/mL] | IC50 [4] [µg/mL]
24 | COc1cc(NC(C)CCCNC(=O)Nc2cccc(F)c2)c2ncccc2c1 (stereo not drawn) | 2 (≈ 5.04 µM) | 8 (≈ 20.2 µM) | 4 (≈ 10.1 µM) | 9.18 (≈ 23.2 µM)
25 | COc1cc(NC(C)CCCNC(=O)NNC(=O)Nc2ccc(O)cc2)c2ncccc2c1 (stereo not drawn) | 128 (≈ 283 µM) | 256 (≈ 566 µM) | 128 (≈ 283 µM) | 
26 | COc1cc(NC(C)CCCNC(=O)NNC(=O)Nc2cccc(C(F)(F)F)c2)c2ncccc2c1 (stereo not drawn) | 128 (≈ 254 µM) | 128 (≈ 254 µM) | 128 (≈ 254 µM) | 
27 | COc1cc(NC(C)CCCNC(=O)Nc2ccc(F)cc2)c2ncccc2c1 (stereo not drawn) | 8 (≈ 20.2 µM) | 16 (≈ 40.4 µM) | 16 (≈ 40.4 µM) | 9.3 (≈ 23.5 µM)
28 | COc1cc(NC(C)CCCNC(=O)Nc2ccc(Cl)cc2)c2ncccc2c1 (stereo not drawn) | 16 (≈ 38.7 µM) | 64 (≈ 155 µM) | 32 (≈ 77.5 µM) | 
29 | COc1cc(NC(C)CCCNC(=O)/C=C/c2ccc(OC)c(OC)c2)c2ncccc2c1 (stereo not drawn) | 128 (≈ 285 µM) | 256 (≈ 569 µM) | 128 (≈ 285 µM) | > 100
30 | COc1cc(NC(C)CCCNC(=O)NNC(=O)NCCc2ccccc2)c2ncccc2c1 (stereo not drawn) | 128 (≈ 276 µM) | 256 (≈ 551 µM) | 128 (≈ 276 µM) | 
31 | COc1cc(NC(C)CCCNC(=O)/C=C/c2cccc(C(F)(F)F)c2)c2ncccc2c1 (stereo not drawn) | 32 (≈ 69.9 µM) | 128 (≈ 280 µM) | 32 (≈ 69.9 µM) | 
32 | COc1cc(NC(C)CCCNC(=O)NNC(=O)NCc2ccccc2)c2ncccc2c1 (stereo not drawn) | 128 (≈ 284 µM) | 256 (≈ 568 µM) | 128 (≈ 284 µM) | 
33 | COc1cc(NC(C)CCCNC(=O)/C=C/c2ccc(C(F)(F)F)cc2)c2ncccc2c1 (stereo not drawn) | 32 (≈ 69.9 µM) | 128 (≈ 280 µM) | 64 (≈ 140 µM) | 
34 | COc1cc(NC(C)CCCNC(=O)/C=C/c2cc(OC)c(OC)c(OC)c2)c2ncccc2c1 (stereo not drawn) | 256 (≈ 534 µM) | 256 (≈ 534 µM) | 256 (≈ 534 µM) | > 100
35 | COc1cc(NC(C)CCCNC(=O)/C=C/c2ccccc2F)c2ncccc2c1 (stereo not drawn) | 32 (≈ 78.5 µM) | 128 (≈ 314 µM) | 64 (≈ 157 µM) | 1.5 (≈ 3.68 µM)
36 | COc1cc(NC(C)CCCNC(=O)/C=C/c2ccc3c(c2)OCO3)c2ncccc2c1 (stereo not drawn) | 64 (≈ 148 µM) | 64 (≈ 148 µM) | 64 (≈ 148 µM) | 
37 | COc1cc(NC(C)CCCNC(=O)NC2CCCCC2)c2ncccc2c1 (stereo not drawn) | 16 (≈ 41.6 µM) | 32 (≈ 83.2 µM) | 16 (≈ 41.6 µM) | 
38 | COc1cc(NC(C)CCCNC(=O)NC2CCCC2)c2ncccc2c1 (stereo not drawn) | 16 (≈ 43.2 µM) | 32 (≈ 86.4 µM) | 16 (≈ 43.2 µM) | 
39 | COc1cc(NC(C)CCCNC(=O)NCc2ccncc2)c2ncccc2c1 (stereo not drawn) | 32 (≈ 81.3 µM) | 32 (≈ 81.3 µM) | 32 (≈ 81.3 µM) | 
40 | COc1cc(NC(C)CCCNC(=O)NCCO)c2ncccc2c1 (stereo not drawn) | 32 (≈ 92.4 µM) | 64 (≈ 185 µM) | 64 (≈ 185 µM) | 
41 | COc1cc(NC(C)CCCNC(=O)NCCCO)c2ncccc2c1 (stereo not drawn) | 64 (≈ 178 µM) | 64 (≈ 178 µM) | 64 (≈ 178 µM) | 
42 | O=C(O)c1cn(C2CC2)c2cc(N3CCNCC3)c(F)cc2c1=O [CIPROFLOXACIN] | 16 (≈ 48.3 µM) |  |  | 
43 | NNC(=O)c1ccncc1 [ISONIAZID] | 5 (≈ 36.5 µM) | > 256 | > 256 | 
44 | COc1cc([C@@H]2c3cc4c(cc3[C@H](O)[C@H]3COC(=O)[C@H]23)OCO4)cc(OC)c1OC [PODOFILOX] |  |  |  | 0.007 (≈ 0.0169 µM)
45 | COc1cc(NC(C)CCCN)c2ncccc2c1.O=P(O)(O)O.O=P(O)(O)O (stereo not drawn) [PRIMAQUINE PHOSPHATE] | 32 | 32 | 32 | 
46 | CO[C@H]1/C=C/O[C@@]2(C)Oc3c(C)c(O)c4c(O)c(c(/C=N/N5CCN(C)CC5)c(O)c4c3C2=O)NC(=O)/C(C)=C\C=C\[C@H](C)[C@H](O)[C@@H](C)[C@@H](O)[C@@H](C)[C@H](OC(C)=O)[C@@H]1C [RIFAMPIN] | 8 (≈ 9.72 µM) | 30 (≈ 36.5 µM) | 90 (≈ 109 µM) | 

Reference: ChEMBL document CHEMBL4251591, “Primaquine hybrids as promising antimycobacterial and antimalarial agents” (Eur J Med Chem, 2018)
